Only some compounds are listed: those with a hit (about 1.3% of all), similar ones and a draw of the others.
LEDGF integ inh = blocks HIV-1 LEDGF/p75-dependent DNA integration | TR-FRET IN-LEDGF/p75 DNA integration, Eu/Cy5 | inhibition, % at 3.7 µM | 370,000 compounds, 0.64% hits | AID 743269;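 active = inhibition above the screen-wide mean plus 3 SD, cut at about 13% in these data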;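 also: signal is the Cy5 over europium emission ratio at 671 and 618 nm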
CASP6 VEID inh = caspase-6 (human) enzyme inhibition. P55212. purified caspase-6, Z-VEID-R110 cleavage fluorescence. inhibition, % at 12.5 µM. 350,000 compounds, 0.53% hits. AID 686996;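 active = mean inhibition across replicates at least about 35%, with every replicate also reaching that limit, limit read from the data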
NSD2 inh = NSD2 (human) methyltransferase inhibition; AID 743445; O96028; inhibition, % at 12.5 µM; NSD2 peptide methylation, AlphaScreen, 120 min; 310,000 compounds, 0.54% hits; in the data active = inhibition above about 50%
UCH37 inh = blocks the human deubiquitinase UCH37; Q9Y5K5; purified proteasome/UCH37, Ub-AMC cleavage fluorescence; inhibition, % (test concentration not listed); 330,000 compounds, 0.33% hits;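 active = mean inhibition over replicate wells above about 20%, limit read from the data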
Target sequence (Q9Y5K5 whole entry, looked up): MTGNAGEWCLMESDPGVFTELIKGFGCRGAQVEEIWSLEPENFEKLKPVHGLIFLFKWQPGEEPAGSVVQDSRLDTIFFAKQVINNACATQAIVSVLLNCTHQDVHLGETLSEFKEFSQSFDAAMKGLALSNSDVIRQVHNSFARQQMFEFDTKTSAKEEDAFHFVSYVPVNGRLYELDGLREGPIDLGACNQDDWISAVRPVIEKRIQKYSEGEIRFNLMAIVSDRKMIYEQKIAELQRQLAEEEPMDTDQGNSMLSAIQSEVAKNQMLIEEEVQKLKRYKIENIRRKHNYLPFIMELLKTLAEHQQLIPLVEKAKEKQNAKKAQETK
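Signal – fluorescence, ex 355 nm, em 460 nm · System – Proteasome-bound UCH37 · Input – 0.15 nM proteasome as dispensed · Timing – 30 min preincubation with enzyme, 25 min cleavage at room temperature · Read-out basis – percent inhibition of cleavage signal versus uninhibited and no-proteasome wells · Medium – Tris-HCl pH 7.4 with ATP-MgCl2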
TDP2 absorb = TDP2 (human) inhibition, absorbance primary screen | O95551 | recombinant TDP2, T5PNP hydrolysis, p-nitrophenol absorbance 415 nm | inhibition, % at 12.8 µM | 370,000 compounds, 0.34% hits | AID 720702;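 active = inhibition above the mean of all tested compounds plus 3 SD, set per campaign, cut at about 25% in these data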
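Assay system: Recombinant human TDP2 | Quantity: 120 nM TDP2 per well | Incubation: 2 h at 37 °C | Signal: Epi absorbance | Evaluation: Percent inhibition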
CASP1 counter = caspase-1 (human) inhibition counter-screen | purified caspase-1, Z-YVAD-R110 cleavage fluorescence | 100 tested, under 10 active | activity change, negative = inhibition, % at 35 µM | shares compounds with CASP6 VEID inh | AID 743289;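 active = compounds lowering fluorescence whose fitted half-maximal concentration is no more than twice their top tested dose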
Target sequence (P29466 whole entry, looked up): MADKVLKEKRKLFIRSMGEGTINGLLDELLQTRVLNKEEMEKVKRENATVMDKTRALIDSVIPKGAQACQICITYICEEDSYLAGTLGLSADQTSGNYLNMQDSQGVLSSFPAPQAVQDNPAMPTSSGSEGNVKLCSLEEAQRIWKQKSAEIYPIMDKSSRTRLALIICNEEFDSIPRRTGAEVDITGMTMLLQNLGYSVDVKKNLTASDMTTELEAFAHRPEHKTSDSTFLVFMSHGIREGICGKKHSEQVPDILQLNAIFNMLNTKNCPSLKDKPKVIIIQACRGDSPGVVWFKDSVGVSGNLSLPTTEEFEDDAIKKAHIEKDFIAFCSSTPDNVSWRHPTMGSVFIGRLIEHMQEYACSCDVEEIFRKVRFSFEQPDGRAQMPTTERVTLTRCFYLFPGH
TDP2 inh conf = human TDP2 inhibition, confirmation; shares compounds with TDP2 absorb; recombinant human TDP2, absorbance read-out; inhibition, % at 12.8 µM; 1,100 compounds, 22% hits; AID 743263; in the data active = inhibition above about 25%
IN multimer act = activates HIV-1 integrase multimerization in LEDGF counter-screen. 2,000 compounds, 17% hits. activation, % at 7.7 µM. shares compounds with LEDGF integ inh. TR-FRET HIV-1 integrase multimerization, biochemical; in the data active = activation above about 8.9%
TR-FRET interf = counter-screen for LEDGF/p75 integration inhibitors: TR-FRET optical interference; shares compounds with LEDGF integ inh; TR-FRET optical interference counterscreen, HIV-1 IN multimerization; inhibition, % at 7.7 µM; 2,000 tested, under 10 active; AID 1053135;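 active = inhibition above the mean over all tested compounds plus 3 SD, which no compound reached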
LEDGF integ conf = LEDGF/p75-dependent HIV-1 integration inhibition, confirmation | shares compounds with LEDGF integ inh | TR-FRET LEDGF/p75-dependent HIV-1 integration, biochemical | inhibition, % at 3.7 µM | 2,000 compounds, 36% hits; in the data active = inhibition above about 14%
AlphaScreen art = interferes with AlphaScreen signal, flagging NSD2 false positives | AC35, µM (highest dose often 10 µM) | AlphaScreen artifact counterscreen, preloaded methylated H4 peptide | shares compounds with NSD2 inh | 1,500 compounds, 9.4% hits; call rule not given here
Hits are given with their value; . = inactive; / = not tested or not shown.

SMILES	LEDGF integ inh	CASP6 VEID inh	NSD2 inh	UCH37 inh	TDP2 absorb	CASP1 counter	IN multimer act	TR-FRET interf	LEDGF integ conf	others
COc1cc(NCCCCC(C)N)c2nccc(C)c2c1 (configuration not stated)	.	92.5	128.8	/	.	.	/	/	/	AlphaScreen art=.
O=C(Cc1ccccc1)NN=Cc1ccc(S(=O)(=O)O)o1	/	/	/	.	/	/	/	/	/
CCCN(C(=O)c1cccc(-n2cccc2)c1)c1c(N)n(Cc2ccccc2)c(=O)[nH]c1=O	.	70.7	.	.	.	.	/	/	/
COc1ccc(NS(=O)(=O)c2ccc3c(c2)[C@H]2C=CC[C@H]2[C@@H](c2ccc(C(=O)O)cc2)N3)cc1	51.9	53.4	54.6	/	.	.	26.4	.	58.1	AlphaScreen art=.
Cc1ccc(NC(=O)CN(C)C(=O)c2cccc(-n3cccc3)c2)cc1	.	82.5	.	.	.	.	/	/	/
O=c1[nH]c(Nc2ccccc2Cl)cc2ccccc12	30.0	87.6	/	.	71.4	.	.	.	29.6	TDP2 inh conf=42.6
CCOC(=O)c1sc2nc(OCCN3CCOCC3)cc(C)c2c1N	.	82.0	/	/	.	.	/	/	/
CCCCOc1ccc(C=c2sc3ncnn3c2=O)cc1	/	/	/	.	/	/	/	/	/
COc1ccc(NC(=O)CN(C)C(=O)c2cccc(-n3cccc3)c2)cc1	.	51.3	.	.	.	.	/	/	/
Cc1cccc(NC(=O)CNC(=O)c2cccc(-n3cccc3)c2)c1C	.	82.5	.	.	.	.	/	/	/
Cc1cc(C=O)c(C)n1-c1ccc(Cl)c(C(=O)O)c1	20.6	54.0	166.7	.	.	.	.	.	20.6	AlphaScreen art=.
CCOc1cc(C=NNc2cc(C)nc3ccc(C)cc23)ccc1O	/	/	/	.	/	/	/	/	/
CCCC1S/C(=N/N=Cc2ccco2)NC1=O (configuration not stated)	/	/	/	.	/	/	/	/	/
COCCn1c2nc(=O)n(-c3ccccc3)c(=O)c-2nc2ccccc21	.	70.1	50.4	/	.	.	/	/	/	AlphaScreen art=.
CC(CNc1ccccc1O)C(=O)O (configuration not stated)	22.9	56.4	.	.	.	.	11.0	.	.
COc1cccc(C=NN2CCN(c3ccncc3S(=O)(=O)N3CCCCC3)CC2)c1	/	/	/	.	/	/	/	/	/
CCOc1ccc(N(CC(=O)NC2CCC(C)CC2)S(=O)(=O)c2c(C)noc2C)cc1 (configuration not stated)	.	.	.	.	.	/	/	/	/
O=C(COC(=O)c1ccccc1)Nc1ncc([N+](=O)[O-])s1	15.2	84.4	83.1	.	.	.	.	.	33.5
CC(C)NC(=O)Nc1ccc2c(c1)C(=O)N([C@H](C)CO)C[C@@H](C)[C@H](CN(C)C(=O)Nc1cccc3ccccc13)O2	/	.	/	/	/	/	/	/	/
CC(=NNc1nc(C)cc(-c2ccccc2)n1)c1ccco1	/	/	/	.	/	/	/	/	/
O=C(O)/C(=C\c1ccc(Cl)c([N+](=O)[O-])c1)c1ccc(S(=O)(=O)N2CCCCC2)s1	.	.	.	/	.	/	/	/	/
CCCCN(C(=O)c1cccc(-n2cccc2)c1)c1c(N)n(CCC)c(=O)[nH]c1=O	.	41.1	.	.	.	.	/	/	/
CC(=O)Nc1sc(NN=Cc2ccccc2Cl)nc1-c1cccs1	/	/	/	.	/	/	/	/	/
Cc1cc(C)cc(NC(=O)COc2ccc3c(C)c(Cc4ccccc4)c(=O)oc3c2)c1	/	/	.	.	/	/	/	/	/
O=C1CC(c2ccccc2)CC(=NCCO)/C1=C(/O)CCCN1C(=O)c2ccccc2C1=O (configuration not stated)	/	/	/	.	/	/	/	/	/
SMILES	LEDGF integ inh	CASP6 VEID inh	NSD2 inh	UCH37 inh	TDP2 absorb	CASP1 counter	IN multimer act	TR-FRET interf	LEDGF integ conf	others
O=[N+]([O-])c1ccccc1-c1ccc(C=Nn2cnnc2)o1	/	/	/	.	/	/	/	/	/
O=c1[nH]c(Nc2ccc(F)cc2)cc2ccccc12	52.9	99.5	96.6	.	76.8	.	.	.	66.6	TDP2 inh conf=64.9
COc1ccc2c([N+](=O)[O-])c(N3CCOCC3)[nH]c2c1	.	.	.	/	.	/	/	/	/
O=[N+]([O-])c1c(Nc2ccccn2)cc(Cl)c2nonc12	69.9	59.2	.	.	87.4	.	.	.	40.3	TDP2 inh conf=47.1
CCOC(=O)c1cnc2c(ccc3ccccc32)c1NCCO	.	/	.	.	.	/	/	/	/
O=C(C[C@@H]1C[C@H]2c3cc(NC(=O)NC4CCCCC4)ccc3O[C@H]2[C@H](CO)O1)NCc1ccccn1	/	74.9	/	/	/	.	/	/	/
Nc1nnnn1N=Cc1cccc(O)c1	/	/	/	.	/	/	/	/	/
Oc1cc(NCCN2CCOCC2)cc2cccnc12	36.9	90.0	/	.	31.5	.	.	.	42.4	TDP2 inh conf=.
Cn1c(=O)c2c(-c3ccccc3)n(-c3ccc(N)cc3)cc2n(C)c1=O	40.0	83.1	/	/	57.8	.	.	.	.	TDP2 inh conf=27.3
Nc1nnnn1N=Cc1ccccc1C(F)(F)F	/	/	/	.	/	/	/	/	/
Oc1cc(O)cc(C=Cc2ccc(O)c(O)c2)c1	51.5	76.0	89.9	/	.	.	43.1	.	42.0
CCOc1nc(NCCO)nc(Nc2cc(Cl)ccc2OC)n1	.	.	.	.	.	/	/	/	/
O=C(O)CC(CCc1ccccc1)OC1OC(CO)C(O)C(O)C1O (configuration not stated)	85.5	71.2	/	.	.	.	87.5	.	92.4
Nc1ccc(C(=O)N(CCO)CCO)cc1	.	.	.	.	.	/	/	/	/
CC(C)Oc1ccc(C(=O)NN=Cc2ccc(-c3ccc(S(=O)(=O)Nc4ncccn4)cc3)o2)cc1	/	/	/	.	/	/	/	/	/
Cc1ccc(S(=O)c2ccc([N+](=O)[O-])c3nonc23)cc1 (configuration not stated)	.	91.5	65.5	/	.	.	/	/	/
O=c1cc2oc3cc(O)c(O)cc3c(-c3ccccc3[N+](=O)[O-])c-2cc1O	86.0	96.2	128.0	.	.	.	10.9	.	85.6
CC(=NNC(=O)c1ccc(NN=C(C)c2ccc(O)cc2)cc1)c1ccc(O)cc1	/	/	/	.	/	/	/	/	/
O=C(NCC1CCCO1)C(=O)NN=Cc1ccc(OCc2ccccc2Cl)cc1 (configuration not stated)	/	/	/	.	/	/	/	/	/
CN(C)N=C/C=C1\CCC/C(=C\c2ccc(F)c(F)c2)C1=O	/	/	/	.	/	/	/	/	/

Screens deposited in PubChem by several laboratories.
